Laboratory results published in ChEMBL document CHEMBL1137737, “Synthesis, antimicrobial and cytotoxic activities of 1,3,4-oxadiazoles, 1,3,4-thiadiazoles and 1,2,4-triazoles” (Eur J Med Chem, 2009).
Values after ≈ are worked out from the molar mass of the structure shown.

Key:
Assay type in all cases: functional
[1] = system: Klebsiella pneumoniae; assay: Antibacterial activity against Klebsiella pneumoniae NCIM 2957 at 200 ug/disk after 24 hrs by agar disc-diffusion method; details: NCIM 2957, 24 h, read-out: DIZ
Outline: (§1)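 Sterile 6 mm filter-paper discs are soaked in compound solution in DMSO and placed on nutrient agar plates already inoculated with each organism. Plates are incubated at 37 °C. The diameter of the growth-inhibition zone is read after 24 h for bacteria and after 48 h for fungi.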

[2] = system: Aspergillus niger; assay: Antifungal activity against Aspergillus niger NCIM 596 after 48 hrs by microdilution susceptibility method; details: NCIM 596, 48 h
Outline: (§2)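 This is a microdilution susceptibility test. Organism suspensions are inoculated into wells holding the dilution series, then incubated at 36 °C for 24 h (bacteria) or 48 h (fungi). MIC is the lowest concentration giving no turbidity, i.e. complete inhibition of visible growth.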

[3] = system: Klebsiella pneumoniae; assay: Antibacterial activity against Klebsiella pneumoniae NCIM 2957 at 100 ug/disk after 24 hrs by agar disc-diffusion method; details: NCIM 2957, 24 h, read-out: DIZ; outline: as §1
[4] = system: Aspergillus niger; assay: Antifungal activity against Aspergillus niger NCIM 596 at 200 ug/disk after 48 hrs by agar disc-diffusion method; details: NCIM 596, 48 h, read-out: DIZ; outline: as §1
[5] = system: Staphylococcus aureus; assay: Antibacterial activity against Staphylococcus aureus NCIM 5021 after 24 hrs by microdilution susceptibility method; details: NCIM 5021, 24 h; outline: as §2
[6] = system: Bacillus subtilis; assay: Antibacterial activity against Bacillus subtilis NCIM 2063 after 24 hrs by microdilution susceptibility method; details: NCIM 2063, 24 h; outline: as §2
[7] = system: Fusarium solani; assay: Antifungal activity against Fusarium solani NCIM 1330 at 200 ug/disk after 48 hrs by agar disc-diffusion method; details: NCIM 1330, 48 h, read-out: DIZ; outline: as §1
[8] = system: Proteus vulgaris; assay: Antibacterial activity against Proteus vulgaris NCIM 2027 after 24 hrs by microdilution susceptibility method; details: NCIM 2027, 24 h; outline: as §2
[9] = system: Curvularia lunata; assay: Antifungal activity against Curvularia lunata NCIM 716 at 100 ug/disk after 48 hrs by agar disc-diffusion method; details: NCIM 716, 48 h, read-out: DIZ; outline: as §1
[10] = system: Aspergillus niger; assay: Antifungal activity against Aspergillus niger NCIM 596 at 100 ug/disk after 48 hrs by agar disc-diffusion method; details: NCIM 596, 48 h, read-out: DIZ; outline: as §1
[11] = system: Curvularia lunata; assay: Antifungal activity against Curvularia lunata NCIM 716 after 48 hrs by microdilution susceptibility method; details: NCIM 716, 48 h; outline: as §2
[12] = system: Bacillus subtilis; assay: Antibacterial activity against Bacillus subtilis NCIM 2063 at 100 ug/disk after 24 hrs by agar disc-diffusion method; details: NCIM 2063, 24 h, read-out: DIZ; outline: as §1
[13] = system: Fusarium solani; assay: Antifungal activity against Fusarium solani NCIM 1330 at 100 ug/disk after 48 hrs by agar disc-diffusion method; details: NCIM 1330, 48 h, read-out: DIZ; outline: as §1
[14] = system: Staphylococcus aureus; assay: Antibacterial activity against Staphylococcus aureus NCIM 5021 at 200 ug/disk after 24 hrs by agar disc-diffusion method; details: NCIM 5021, 24 h, read-out: DIZ; outline: as §1
[15] = system: Fusarium solani; assay: Antifungal activity against Fusarium solani NCIM 1330 after 48 hrs by microdilution susceptibility method; details: NCIM 1330, 48 h; outline: as §2
[16] = system: Proteus vulgaris; assay: Antibacterial activity against Proteus vulgaris NCIM 2027 at 100 ug/disk after 24 hrs by agar disc-diffusion method; details: NCIM 2027, 24 h, read-out: DIZ; outline: as §1
[17] = system: Klebsiella pneumoniae; assay: Antibacterial activity against Klebsiella pneumoniae NCIM 2957 after 24 hrs by microdilution susceptibility method; details: NCIM 2957, 24 h; outline: as §2
[18] = system: Proteus vulgaris; assay: Antibacterial activity against Proteus vulgaris NCIM 2027 at 200 ug/disk after 24 hrs by agar disc-diffusion method; details: NCIM 2027, 24 h, read-out: DIZ; outline: as §1
[19] = system: Staphylococcus aureus; assay: Antibacterial activity against Staphylococcus aureus NCIM 5021 at 100 ug/disk after 24 hrs by agar disc-diffusion method; details: NCIM 5021, 24 h, read-out: DIZ; outline: as §1
[20] = system: Bacillus subtilis; assay: Antibacterial activity against Bacillus subtilis NCIM 2063 at 200 ug/disk after 24 hrs by agar disc-diffusion method; details: NCIM 2063, 24 h, read-out: DIZ; outline: as §1
[21] = system: Curvularia lunata; assay: Antifungal activity against Curvularia lunata NCIM 716 at 200 ug/disk after 48 hrs by agar disc-diffusion method; details: NCIM 716, 48 h, read-out: DIZ; outline: as §1

Row | Compound | zone of inhibition at 200 µg/disc [1] [mm] | MIC [2] [µg/mL] | zone of inhibition at 100 µg/disc [3] [mm] | zone of inhibition at 200 µg/disc [4] [mm] | MIC [5] [µg/mL] | MIC [6] [µg/mL] | zone of inhibition at 200 µg/disc [7] [mm] | MIC [8] [µg/mL] | zone of inhibition at 100 µg/disc [9] [mm] | zone of inhibition at 100 µg/disc [10] [mm] | MIC [11] [µg/mL] | zone of inhibition at 100 µg/disc [12] [mm] | zone of inhibition at 100 µg/disc [13] [mm] | zone of inhibition at 200 µg/disc [14] [mm] | MIC [15] [µg/mL] | zone of inhibition at 100 µg/disc [16] [mm] | MIC [17] [µg/mL] | zone of inhibition at 200 µg/disc [18] [mm] | zone of inhibition at 100 µg/disc [19] [mm] | zone of inhibition at 200 µg/disc [20] [mm] | further results
1 | Nn1c(CS(=O)(=O)Cc2ccc(Cl)cc2)nnc1-c1ccccc1 | 29 | 200 (≈ 551 µM) | 27 | 20 | 100 (≈ 276 µM) | 100 (≈ 276 µM) | 26 | 200 (≈ 551 µM) | 24 | 18 | 200 (≈ 551 µM) | 28 | 24 | 31 | 100 (≈ 276 µM) | 26 | 200 (≈ 551 µM) | 29 | 27 | 33 | zone of inhibition at 200 µg/disc [21]: 27 mm
2 | O=S(=O)(Cc1ccccc1)Cc1nnc(-c2ccccc2)s1 | 22 | 200 (≈ 605 µM) | 17 | 19 | 200 (≈ 605 µM) | 200 (≈ 605 µM) | 20 | 400 (≈ 1210 µM) | 21 | 16 | 200 (≈ 605 µM) | 22 | 18 | 29 | 200 (≈ 605 µM) | 16 | 200 (≈ 605 µM) | 24 | 24 | 25 | zone of inhibition at 200 µg/disc [21]: 23 mm
3 | Nn1c(CS(=O)(=O)Cc2ccccc2)nnc1-c1ccccc1 | 22 | 400 (≈ 1220 µM) | 18 | 21 | 400 (≈ 1220 µM) | 400 (≈ 1220 µM) | 21 | 200 (≈ 609 µM) | 22 | 17 | 200 (≈ 609 µM) | 23 | 19 | 24 | 200 (≈ 609 µM) | 17 | 200 (≈ 609 µM) | 22 | 22 | 26 | zone of inhibition at 200 µg/disc [21]: 24 mm
4 | Nn1c(CS(=O)(=O)Cc2ccccc2)nnc1-c1ccccc1Cl | 28 | 100 (≈ 276 µM) | 24 | 21 | 100 (≈ 276 µM) | 200 (≈ 551 µM) | 23 | 200 (≈ 551 µM) | 18 | 17 | 100 (≈ 276 µM) | 30 | 21 | 32 | 100 (≈ 276 µM) | 26 | 200 (≈ 551 µM) | 29 | 29 | 34 | zone of inhibition at 200 µg/disc [21]: 20 mm
5 | O=S(=O)(Cc1ccc(Cl)cc1)Cc1nnc(-c2ccccc2Cl)s1 | 24 | 100 (≈ 250 µM) | 20 | 23 | 50 (≈ 125 µM) | 100 (≈ 250 µM) | 31 | 200 (≈ 501 µM) | 25 | 20 | 100 (≈ 250 µM) | 27 | 28 | 33 | 100 (≈ 250 µM) | 20 | 100 (≈ 250 µM) | 23 | 29 | 31 | zone of inhibition at 200 µg/disc [21]: 27 mm
